Calls of active or inactive are those of the source. The rule behind the calls is not given here. Where a SMILES comes first, the peptide text is derived from it. Bridges are numbered along the chain shown (N, C = ends).
Assays:
[1] = Chemical stability 0.2M NH4OAc at pH 5.0 at 1 mg/ml at room temperature assessed as ratio of Asn-containing cyclic peptides after 48 hrs by HPLC method; format: physicochemical; conditions: 0.2 M NH4OAc buffer, read-out: Stability
Outline: (§1)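 Peptide at 1.0 mg/mL (~2 mM). Buffer runs at room temperature: 0.2 M NH4OAc pH 5.0, PBS pH 7.4 or 0.1 M Tris pH 8.1. Medium runs at 37 °C in DMEM GlutaMAX-I with 10% FCS and gentamicin 160 μg/mL. Sampled at 24 and 48 h by analytical RP-HPLC. Asn/isoAsp/Asp ratio taken from peak AUC, species identified by MS and Asp reference peptides.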

[2] = Chemical stability PBS buffer at pH 7.4 at 1 mg/ml at room temperature assessed as ratio of Asn-containing cyclic peptides after 48 hrs by HPLC method; format: physicochemical; conditions: read-out: Stability; outline: as §1
[3] = Chemical stability DMEM cell culture medium at pH 7.3 at 1 mg/ml at 37 degC assessed as ratio of Asn-containing cyclic peptides after 24 hrs by HPLC method; format: physicochemical; conditions: read-out: Stability; outline: as §1
[4] = Chemical stability PBS buffer at pH 7.4 at 1 mg/ml at room temperature assessed as ratio of Asn-containing cyclic peptides after 24 hrs by HPLC method; format: physicochemical; conditions: read-out: Stability; outline: as §1
[5] = Chemical stability 0.2M NH4OAc at pH 5.0 at 1 mg/ml at room temperature assessed as ratio of Asn-containing cyclic peptides after 24 hrs by HPLC method; format: physicochemical; conditions: 0.2 M NH4OAc buffer, read-out: Stability; outline: as §1
[6] = biological target: T1, Integrin alpha-V/beta-3 (Homo sapiens) (UniProt P05106+P06756); assay: Binding affinity to integrin alphav beta3 receptor assessed as receptor-mediated cell adhesion in human A2058 cells at 10 nM to 1 uM and measured every 20 seconds for 25 hrs at 10 kHz by xCELLigence SP system based method
Outline: (§2)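 A2058 human melanoma cells grown in RPMI 1640 with 10% FCS, 2 mM L-glutamine and penicillin/streptomycin at 37 °C, 5% CO2. Electrodes coated 20 min at 4 °C with peptide (10-fold dilutions in 0.1% gelatin/PBS), dried 5 min. Background read 30 min, then 10^4 cells/well added. Impedance recorded every 20 s for 25 h at 10 kHz, in triplicate. ΔCI at 5, 10 and 25 h, normalized to gelatin-only control (100%).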

[7] = Chemical stability 0.1M Tris buffer at pH 8.1 at 1 mg/ml at room temperature assessed as ratio of Asn-containing cyclic peptides after 24 hrs by HPLC method; format: physicochemical; conditions: read-out: Stability; outline: as §1
[8] = Chemical stability 0.1M Tris buffer at pH 8.1 at 1 mg/ml at room temperature assessed as ratio of Asn-containing cyclic peptides after 48 hrs by HPLC method; format: physicochemical; conditions: read-out: Stability; outline: as §1
[9] = biological target: T1, Integrin alpha-V/beta-3 (Homo sapiens); assay: Binding affinity to integrin alphav beta3 receptor assessed as receptor-mediated cell adhesion in human A2058 cells at 10 nM to 100 nM and measured every 20 seconds for 5 to 25 hrs at 10 kHz by xCELLigence SP system based method; outline: as §2
[10] = Chemical stability DMEM cell culture medium at pH 7.3 at 1 mg/ml at 37 degC assessed as ratio of Asn-containing cyclic peptides after 48 hrs by HPLC method; format: physicochemical; conditions: read-out: Stability; outline: as §1
[11] = biological target: T1, Integrin alpha-V/beta-3 (Homo sapiens); assay: Binding affinity to integrin alphav beta3 receptor assessed as receptor-mediated cell adhesion in human A2058 cells at 1 uM and measured every 20 seconds for 5 to 25 hrs at 10 kHz by xCELLigence SP system based method; outline: as §2
[12] = biological target: T1, Integrin alpha-V/beta-3 (Homo sapiens); assay: Binding affinity to integrin alphav beta3 receptor assessed as receptor-mediated cell adhesion in human A2058 cells at 10 nM to 1 uM and measured every 20 seconds for >5 hrs at 10 kHz by xCELLigence SP system based method; outline: as §2
[13] = biological target: T1, Integrin alpha-V/beta-3 (Homo sapiens); assay: Binding affinity to integrin alphav beta3 receptor assessed as receptor-mediated cell adhesion in human A2058 cells at 100 nM and measured every 20 seconds for 25 hrs at 10 kHz by xCELLigence SP system based method; outline: as §2

Structure (SMILES): N=C(N)NCCC[C@@H]1NC(=O)CNC(=O)[C@H](CC(N)=O)NC(=O)CCSC[C@@H](C(N)=O)NC1=O
- remaining at 48 h, 1 mg/ml [1]: 99%
- remaining at 48 h, 1 mg/ml [2]: 89%
- remaining at 24 h, 1 mg/ml [3]: 0%
- remaining at 24 h, 1 mg/ml [4]: 94%
- remaining at 24 h, 1 mg/ml [5]: 100%
- Activity [6]: Active
- remaining at 24 h, 1 mg/ml [7]: 86%
- remaining at 48 h, 1 mg/ml [8]: 73%

Structure (SMILES): CC(=O)N[C@H]1CSSC[C@@H](C(N)=O)NC(=O)[C@H](CCCNC(=N)N)NC(=O)CNC(=O)[C@H](CC(N)=O)NC1=O (Ac-CNGRC-NH2; disulfide 1-5)
- remaining at 48 h, 1 mg/ml [1]: 100%
- remaining at 48 h, 1 mg/ml [2]: 93%
- remaining at 24 h, 1 mg/ml [3]: 46%
- remaining at 24 h, 1 mg/ml [4]: 96%
- Activity [9]: Active
- remaining at 24 h, 1 mg/ml [7]: 85%
- remaining at 48 h, 1 mg/ml [8]: 71%
- remaining at 48 h, 1 mg/ml [10]: 0%

Structure (SMILES): N=C(N)NCCC[C@@H]1NC(=O)CNC(=O)[C@H](CC(N)=O)NC(=O)[C@H](CCCCN)NC(=O)CC[C@@H](C(N)=O)NC1=O (KNGRE-NH2; lactam N-5)
- remaining at 48 h, 1 mg/ml [1]: 100%
- remaining at 48 h, 1 mg/ml [2]: 100%
- remaining at 24 h, 1 mg/ml [3]: 92%
- Activity [11]: inactive
- Activity [9]: Active
- remaining at 48 h, 1 mg/ml [8]: 100%
- remaining at 48 h, 1 mg/ml [10]: 54%

Structure (SMILES): N=C(N)NCCC[C@@H]1NC(=O)CNC(=O)[C@H](CC(N)=O)NC(=O)CSCCC(C(N)=O)NC1=O (single isomer, unassigned)
- remaining at 48 h, 1 mg/ml [1]: 96%
- remaining at 48 h, 1 mg/ml [2]: 44%
- remaining at 24 h, 1 mg/ml [3]: 0%
- remaining at 24 h, 1 mg/ml [4]: 64%
- remaining at 24 h, 1 mg/ml [5]: 100%
- Activity [6]: inactive
- remaining at 24 h, 1 mg/ml [7]: 66%
- remaining at 48 h, 1 mg/ml [8]: 43%

Structure (SMILES): N=C(N)NCCC[C@@H]1NC(=O)CNC(=O)[C@H](CC(N)=O)NC(=O)[C@H](CCCCN)NC(=O)CSC[C@@H](C(N)=O)NC1=O ({CH2CO}-KNGRC-NH2; thioether N-5)
- remaining at 48 h, 1 mg/ml [1]: 90%
- remaining at 48 h, 1 mg/ml [2]: 43%
- remaining at 24 h, 1 mg/ml [3]: 0%
- remaining at 24 h, 1 mg/ml [4]: 58%
- remaining at 24 h, 1 mg/ml [5]: 100%
- Activity [6]: inactive
- remaining at 24 h, 1 mg/ml [7]: 36%
- remaining at 48 h, 1 mg/ml [8]: 15%

Structure (SMILES): N=C(N)NCCC[C@@H]1NC(=O)CNC(=O)[C@H](CC(N)=O)NC(=O)CSC[C@@H](C(N)=O)NC1=O ({CH2CO}-NGRC-NH2; thioether N-4)
- remaining at 48 h, 1 mg/ml [1]: 67%
- remaining at 48 h, 1 mg/ml [2]: 15%
- remaining at 24 h, 1 mg/ml [3]: 0%
- remaining at 24 h, 1 mg/ml [4]: 36%
- remaining at 24 h, 1 mg/ml [5]: 85%
- Activity [12]: Active
- remaining at 24 h, 1 mg/ml [7]: 19%
- Activity [13]: Active
- remaining at 48 h, 1 mg/ml [8]: 13%

Structure (SMILES): N=C(N)NCCC[C@@H]1NC(=O)CNC(=O)[C@H](CC(N)=O)NC(=O)[C@@H]2CCCN2C(=O)CSC[C@@H](C(N)=O)NC1=O ({CH2CO}-PNGRC-NH2; thioether N-5)
- remaining at 48 h, 1 mg/ml [1]: 98%
- remaining at 48 h, 1 mg/ml [2]: 75%
- remaining at 24 h, 1 mg/ml [4]: 86%
- remaining at 24 h, 1 mg/ml [5]: 100%
- Activity [6]: inactive
- remaining at 24 h, 1 mg/ml [7]: 67%
- remaining at 48 h, 1 mg/ml [8]: 47%

— ChEMBL document CHEMBL3414485, “Development of cyclic NGR peptides with thioether linkage: structure and dynamics determining deamidation and bioactivity” (J Med Chem, 2015)
